≈ marks a conversion by molar mass, not a printed value.
What was measured:
Alternaria alternata = assay: Antifungal activity against Alternaria alternata by MTT assay; format: functional
Procedure, shortened: (§1)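 MIC read visually on microtiter plates, then confirmed colorimetrically with MTT. Each well received RPMI 1640 carrying MTT at 5 mg/mL and was incubated 3 h at 37 °C. Medium was removed and the dye extracted with isopropanol containing 5% mol/L HCl for 30 min at room temperature with gentle agitation. OD read at 550 nm.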

Cytospora mali = assay: Antifungal activity against Valsa mali by MTT assay; format: functional; procedure, shortened: as §1
Alternaria solani = assay: Antifungal activity against Alternaria solani by MTT assay; format: functional; procedure, shortened: as §1
[1] = test system: Fusarium oxysporum f. sp. vasinfectum; assay: Antifungal activity against Fusarium oxysporum f. sp. vasinfectum by MTT assay; format: functional; procedure, shortened: as §1
Colletotrichum lagenaria = assay: Antifungal activity against Colletotrichum lagenarium by MTT assay; format: functional; procedure, shortened: as §1
Pyricularia oryzae = assay: Antifungal activity against Pyricularia oryzae by MTT assay; format: functional
Urease = Urease (Canavalia ensiformis, UniProt P07374); assay: Inhibition of jack bean urease
Procedure, shortened: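 Jack bean urease (4 U) preincubated with test compound (100 µg) for 2 h at room temperature; then 100 mM phosphate buffer pH 6.8 containing 500 mM urea and 0.002% phenol red added, incubated at room temperature; time for ammonium carbonate to raise pH from 6.8 to 7.7 read at 570 nm; IC50 determined; acetohydroxamic acid as positive control.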

Sequence of Urease (P07374 whole entry): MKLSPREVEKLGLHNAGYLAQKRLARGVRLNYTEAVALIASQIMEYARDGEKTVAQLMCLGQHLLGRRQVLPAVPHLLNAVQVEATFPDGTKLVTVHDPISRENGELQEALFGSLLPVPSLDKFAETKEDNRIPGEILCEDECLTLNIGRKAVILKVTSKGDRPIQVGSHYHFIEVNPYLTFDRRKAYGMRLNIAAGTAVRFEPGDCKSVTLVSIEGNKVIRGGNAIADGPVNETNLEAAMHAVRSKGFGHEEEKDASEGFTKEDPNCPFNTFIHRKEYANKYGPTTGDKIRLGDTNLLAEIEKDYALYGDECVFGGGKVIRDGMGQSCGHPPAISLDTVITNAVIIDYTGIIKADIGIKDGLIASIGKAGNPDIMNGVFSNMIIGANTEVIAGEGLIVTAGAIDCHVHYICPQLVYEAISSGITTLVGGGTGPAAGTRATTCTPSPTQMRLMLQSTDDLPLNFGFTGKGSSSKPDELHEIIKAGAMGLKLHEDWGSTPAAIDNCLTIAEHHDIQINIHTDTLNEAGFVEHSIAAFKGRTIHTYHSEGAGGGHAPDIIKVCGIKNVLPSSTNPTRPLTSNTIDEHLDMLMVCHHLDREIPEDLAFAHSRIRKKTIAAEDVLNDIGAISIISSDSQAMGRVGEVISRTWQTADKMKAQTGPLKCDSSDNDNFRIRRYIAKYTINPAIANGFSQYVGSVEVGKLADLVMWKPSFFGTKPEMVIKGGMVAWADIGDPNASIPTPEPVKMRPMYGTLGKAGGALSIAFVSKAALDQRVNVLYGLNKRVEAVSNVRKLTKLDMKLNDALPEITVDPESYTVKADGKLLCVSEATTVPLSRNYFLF

Compound | MIC (Alternaria alternata) | MIC (Cytospora mali) | MIC (Alternaria solani) | MIC [1] | MIC (Colletotrichum lagenaria) | MIC (Pyricularia oryzae) | IC50 (Urease)
Oc1ccc([C@H]2Oc3cc(O)cc4c3[C@@H]2c2cc(O)cc3c2[C@@H](c2cc(O)cc5c2[C@@H]4[C@H](c2ccc(O)cc2)O5)[C@H](c2ccc(O)cc2)O3)cc1 | > 50 µg/mL | > 50 µg/mL | 3.12 µg/mL (≈ 4.6 µM) | 25.2 µg/mL (≈ 37.1 µM) | 12.5 µg/mL (≈ 18.4 µM) | 6.25 µg/mL (≈ 9.21 µM) | –
CC(=O)NO [ACETOHYDROXAMIC ACID] | – | – | – | – | – | – | 17.3 µM
O=C1C=C2O[C@@H](c3ccc(O)cc3)[C@H]3C2=C(C1=O)[C@H]1c2c(cc(O)cc2[C@@H]2c4c(cc(O)cc43)O[C@H]2c2ccc(O)cc2)O[C@@H]1c1ccc(O)cc1 [HOPEANOLIN] | 22.5 µg/mL (≈ 32.5 µM) | 1.55 µg/mL (≈ 2.24 µM) | 1.56 µg/mL (≈ 2.25 µM) | 6.22 µg/mL (≈ 8.98 µM) | 10.6 µg/mL (≈ 15.3 µM) | 0.1 µg/mL (≈ 0.144 µM) | –
CC(=O)N1CCN(c2ccc(OCC3COC(Cn4ccnc4)(c4ccc(Cl)cc4Cl)O3)cc2)CC1 (stereo not drawn) [KETOCONAZOLE] | 1.04 µg/mL (≈ 1.96 µM) | 0.51 µg/mL (≈ 0.96 µM) | 0.83 µg/mL (≈ 1.56 µM) | 2.21 µg/mL (≈ 4.16 µM) | 0.97 µg/mL (≈ 1.83 µM) | 0.03 µg/mL (≈ 0.0565 µM) | –
Oc1ccc([C@@H]2c3c(O)cc(O)cc3[C@@H]3c4c(cc(O)c5c4[C@@H]2[C@@H](c2ccc(O)cc2)[C@@H]5c2cc(O)cc(O)c2)O[C@H]3c2ccc(O)cc2)cc1 [PAUCIFLOROL A] | 1.56 µg/mL (≈ 2.29 µM) | > 50 µg/mL | > 50 µg/mL | > 50 µg/mL | > 50 µg/mL | 11.5 µg/mL (≈ 16.9 µM) | –
O=C1c2cc(O)cc3oc(-c4ccc(O)cc4)c(c23)-c2cc(O)cc(O)c2C1c1ccc(O)cc1 (stereo not drawn) [SHOREAPHENOL] | – | 7.13 µg/mL (≈ 15.3 µM) | > 50 µg/mL | > 50 µg/mL | > 50 µg/mL | 27.3 µg/mL (≈ 58.5 µM) | 127 µM
Oc1ccc([C@@H]2c3c(O)cc(O)cc3[C@@H]3c4c(cc(O)c5c4[C@H]2[C@H](c2ccc(O)cc2)[C@H]5c2cc(O)cc(O)c2)O[C@H]3c2ccc(O)cc2)cc1 [VATICANOL A] | > 50 µg/mL | 20.1 µg/mL (≈ 29.5 µM) | 6.25 µg/mL (≈ 9.18 µM) | 12.7 µg/mL (≈ 18.7 µM) | > 50 µg/mL | 3.12 µg/mL (≈ 4.58 µM) | –
Oc1ccc([C@@H]2c3cc(O)ccc3[C@@H]3c4c(O)cc(O)cc4[C@@H]2c2c(O)cc(O)c4c2[C@@H]3[C@@H](c2ccc(O)cc2)[C@@H]4c2cc(O)cc(O)c2)cc1 [VATICANOL G] | > 50 µg/mL | > 50 µg/mL | 24.6 µg/mL (≈ 36.1 µM) | > 50 µg/mL | > 50 µg/mL | 0.78 µg/mL (≈ 1.15 µM) | –

From ChEMBL document CHEMBL1158139, “Bioactive oligostilbenoids from the stem bark of Hopea exalata” (J Nat Prod, 2006)
